Active and inactive are the calls of the source.
Assays:
HT-29 [1] = test: Antitumor activity against human HT-29 cells xenografted in nude BALB/c mouse assessed as reduction in tumor volume at 40 mg/kg, ip dosed every day for 21 days; type: functional, organism-based
[2] = Drug metabolism assessed as GSTpi (unknown origin) mediated compound fluorescence activation at 1 uM in presence of 100 uM serine by HPLC analysis; type: ADME; settings: human
Summary of the method: (§1)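 Selectivity test: compound (1 µM) with catalytic GSTπ and each analyte in water with 1% (v/v) DMSO at pH 4.0, 37 °C for 0.5 h. Analytes were cations at 1 mM; amino acids, vitamin C, Na2S and GSH at 100 µM. Readout was fluorescence emission spectra (excitation 440 nm, recorded 450–650 nm).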

HT-29 [3] = test: Induction of autophagy in human HT-29 cells assessed as increase in Beclin-1 protein level incubated for 72 hrs by Western blot analysis; type: functional, cell-based
Summary of the method: (§2)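 HT29 cells (1.5×10^5/mL) were treated for 72 h and lysed. Lysate (0.05 mg/lane) was run on 12% SDS-PAGE and transferred to nitrocellulose. After blocking in 5% non-fat milk, blots were probed for Bax, Bcl-2, cleaved caspase-3, cleaved PARP, LC3, p62 and beclin-1. Levels were normalised to β-actin, and means ± SD taken from three independent assays.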

[4] = Drug uptake in lysosome of human CCD-841 cells at 1 uM incubated for 60 mins by Lyso-tracker based confocal fluorescence microscopy; type: ADME; settings: 1 h
Summary of the method: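 HT29 and CCD841 cells were seeded at 2×10^5 in glass-bottom dishes. They were co-incubated in DMEM with compound (1 µM) and LysoTracker Red DND-99 (1 µM). Confocal imaging used a 40× water objective. Compound channel: 405 nm laser, 480–530 nm filter. LysoTracker channel: 561 nm laser, 580–630 nm filter.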

[5] = Drug metabolism assessed as GSTpi (unknown origin) mediated compound fluorescence activation at 1 uM in presence of 1 mM Al3+ by HPLC analysis; type: ADME; settings: human; summary of the method: as §1
[6] = Toxicity in ICR mouse assessed as induction of abnormality in eating behavior at 240 mg/kg, ip for 14 days; type: organism-based; settings: in vivo, 336 h
Summary of the method: (§3)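 Female ICR mice (n = 10 per group) given a single intraperitoneal dose at 240.0, 300.0, 375.0, 468.8 or 585.9 mg/kg, or vehicle. Deaths recorded at 1 h, 4 h and daily through day 14. Body weight, drinking, eating and activity observed for abnormality; LD50 derived from mortality.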

[7] = Drug metabolism assessed as GSTpi (unknown origin) mediated 1-(3,4,5-trimethoxyphenyl)-9H-pyrido[3,4-b]indol-3-amine formation at 40 uM in presence of 0.8 mM GSH by HPLC analysis; type: ADME; settings: human
Summary of the method: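 HPLC measurement of amine release after incubating compound (40 µM) with GSH (0.8 mM) and GSTπ or GSTα at 0.03 µg/ml.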

[8] = Toxicity in ICR mouse assessed as induction of animal death at 240 to 375 mg/kg, ip measured after 3 days; type: organism-based; settings: in vivo, 72 h
Summary of the method: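 Female ICR mice, randomised, n = 10 per group. Single intraperitoneal dose of 240.0, 300.0, 375.0, 468.8 or 585.9 mg/kg, or vehicle. Deaths recorded at 1 h, 4 h, days 1–4 and days 5–14. Body weight, drinking, eating and activity observed over 14 days. Survival percentage taken on day 14; LD50 derived from the dose–mortality data.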

[9] = Drug metabolism assessed as GSTpi (unknown origin) mediated compound fluorescence activation at 1 uM in presence of 100 uM Na2S by HPLC analysis; type: ADME; settings: human; summary of the method: as §1
HT-29 [10] = test: Induction of apoptosis in human HT-29 cells assessed as increase in cleaved caspase-3 protein level incubated for 72 hrs by Western blot analysis; type: functional, cell-based; summary of the method: as §2
[11] = Drug uptake in human HT-29 cells at 1 uM measured within 10 mins by confocal fluorescence microscopy; type: ADME, cell-based; settings: ht-29, 10 min
Summary of the method: (§4)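 Cells were seeded at 2×10^5 in glass-bottom dishes and allowed to attach. Medium was then replaced with DMEM containing 1 µM compound. Confocal images were taken every minute for 60 min with a 40× water objective, 405 nm laser and 480–530 nm filter. Intracellular fluorescence intensity was quantified.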

[12] = Drug metabolism assessed as GSTpi (unknown origin) mediated compound fluorescence activation at 1 uM in presence of 100 uM alanine by HPLC analysis; type: ADME; settings: human; summary of the method: as §1
[13] = Drug metabolism assessed as GSTpi (unknown origin) mediated compound fluorescence activation at 1 uM in presence of 1 mM Zn2+ by HPLC analysis; type: ADME; settings: human; summary of the method: as §1
[14] = Drug metabolism assessed as GSTpi (unknown origin) mediated compound fluorescence activation at 1 uM in presence of 100 uM cysteine by HPLC analysis; type: ADME; settings: human; summary of the method: as §1
[15] = Drug metabolism assessed as GSTpi (unknown origin) mediated compound fluorescence activation at 1 uM in presence of 1 mM Ca2+ by HPLC analysis; type: ADME; settings: human; summary of the method: as §1
HT-29 [16] = test: Antitumor activity against human HT-29 cells xenografted in nude BALB/c mouse assessed as reduction in tumor weight at 40 mg/kg, ip dosed every day for 21 days relative to control; type: functional; set-up: scale not given: the % may be the effect or the level left
[17] = Drug localization in colon of intra-operative mouse xenografted with human HT-29/Luc cells at 40 mg/kg, iv measured after 2 hrs post dose by fluorescence imaging assay; type: ADME, organism-based; settings: in vivo
Summary of the method: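 Orthotopic model: 1×10^6 HT29/Luc cells were injected into the upper colon of anaesthetised nude mice (5–6 weeks old). Tumours were confirmed by bioluminescence after two weeks. Dosing was 40 mg/kg iv, with whole-body bioluminescence and fluorescence imaging at 2 h under pentobarbital anaesthesia. Organs were then excised and imaged ex vivo (ex/em 430/490 nm).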

[18] = Drug metabolism assessed as GSTpi (unknown origin) mediated compound fluorescence activation at 1 uM in presence of 1 mM Na+ by HPLC analysis; type: ADME; settings: human; summary of the method: as §1
[19] = Drug metabolism assessed as GSTpi (unknown origin) mediated compound fluorescence activation at 1 uM in presence of 100 uM glycine by HPLC analysis; type: ADME; settings: human; summary of the method: as §1
[20] = Drug metabolism assessed as GSTpi (unknown origin) mediated compound fluorescence activation at 1 uM in presence of 1 mM Mg2+ by HPLC analysis; type: ADME; settings: human; summary of the method: as §1
[21] = Toxicity in ICR mouse assessed as induction of abnormality in body weight level at 240 mg/kg, ip for 14 days; type: organism-based; settings: in vivo, 336 h; summary of the method: as §3
HT-29 [22] = test: Induction of apoptosis in human HT-29 cells at 1 uM incubated for 72 hrs by FITC-AnnexinV/PI staining based flow cytometry relative to control; type: functional
Summary of the method: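 HT29 cells were cultured 12 h, then exposed to compound (0.4, 1.0, 2.5 µM) or vehicle for 72 h. Harvested cells were stained with Annexin V and PI, and apoptotic cell percentages measured by flow cytometry. Means ± SD come from three separate experiments.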

[23] = Drug uptake in human CCD-841 cells at 1 uM measured within 10 mins by confocal fluorescence microscopy; type: ADME, cell-based; summary of the method: as §4
[24] = Drug metabolism assessed as GSTpi (unknown origin) mediated compound fluorescence activation at 1 uM in presence of 100 uM histidine by HPLC analysis; type: ADME; settings: human; summary of the method: as §1
[25] = Drug metabolism assessed as GSTpi (unknown origin) mediated compound fluorescence activation at 1 uM in presence of 100 uM vitamin C by HPLC analysis; type: ADME; settings: human; summary of the method: as §1

COc1cc(-c2nc(NC(=O)OCC3=CCCCC3=O)cc3c2[nH]c2ccccc23)cc(OC)c1OC
Active: Drug uptake [11] | Drug uptake [17]
active: Activity (HT-29 [1]) | Activity (HT-29 [3]) Dose-dependent effect | Activity (HT-29 [10]) Dose-dependent effect
Metabolite_Notdetected: Drug metabolism [2] | Drug metabolism [5] | Drug metabolism [9] | Drug metabolism [12] | Drug metabolism [13] | Drug metabolism [14] | Drug metabolism [15] | Drug metabolism [18] | Drug metabolism [19] | Drug metabolism [20] | Drug metabolism [24] | Drug metabolism [25]
Metabolite_Detected: Drug metabolism [7]
Non-Toxic: Activity [6] | Activity [8] | Activity [21]
Not Active: Drug uptake [4] | Drug uptake [23]
36.8%: Activity (HT-29 [22])
67.7%: Activity (HT-29 [16])
